Experimental data as given in ChEMBL document CHEMBL4364248, “Discovery of 1,2,4-oxadiazole-Containing hydroxamic acid derivatives as histone deacetylase inhibitors potential application in cancer therapy” (Eur J Med Chem, 2019).

Key:
Histone deacetylase 1 = Histone deacetylase 1 (Homo sapiens, UniProt Q13547); assay: Inhibition of recombinant full length HDAC1 (unknown origin) using Ac-peptide-AMC as substrate at 100 nM after 1 hr by fluorescence assay relative to control
Outline: (§1)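 Full-length recombinant HDAC1 or HDAC6 was incubated with compound, trypsin and Ac-peptide-AMC substrate for 1 h at room temperature. Fluorescence was read at ex 355/em 460 nm. Inhibition was calculated against the DMSO vehicle control.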

[1] = target: T1, Protein deacetylase HDAC6 (Homo sapiens) (UniProt Q9UBN7); assay: Inhibition of recombinant full length HDAC6 (unknown origin) using Ac-peptide-AMC as substrate at 100 nM after 1 hr by fluorescence assay relative to control; outline: as §1
T1 sequence (whole entry): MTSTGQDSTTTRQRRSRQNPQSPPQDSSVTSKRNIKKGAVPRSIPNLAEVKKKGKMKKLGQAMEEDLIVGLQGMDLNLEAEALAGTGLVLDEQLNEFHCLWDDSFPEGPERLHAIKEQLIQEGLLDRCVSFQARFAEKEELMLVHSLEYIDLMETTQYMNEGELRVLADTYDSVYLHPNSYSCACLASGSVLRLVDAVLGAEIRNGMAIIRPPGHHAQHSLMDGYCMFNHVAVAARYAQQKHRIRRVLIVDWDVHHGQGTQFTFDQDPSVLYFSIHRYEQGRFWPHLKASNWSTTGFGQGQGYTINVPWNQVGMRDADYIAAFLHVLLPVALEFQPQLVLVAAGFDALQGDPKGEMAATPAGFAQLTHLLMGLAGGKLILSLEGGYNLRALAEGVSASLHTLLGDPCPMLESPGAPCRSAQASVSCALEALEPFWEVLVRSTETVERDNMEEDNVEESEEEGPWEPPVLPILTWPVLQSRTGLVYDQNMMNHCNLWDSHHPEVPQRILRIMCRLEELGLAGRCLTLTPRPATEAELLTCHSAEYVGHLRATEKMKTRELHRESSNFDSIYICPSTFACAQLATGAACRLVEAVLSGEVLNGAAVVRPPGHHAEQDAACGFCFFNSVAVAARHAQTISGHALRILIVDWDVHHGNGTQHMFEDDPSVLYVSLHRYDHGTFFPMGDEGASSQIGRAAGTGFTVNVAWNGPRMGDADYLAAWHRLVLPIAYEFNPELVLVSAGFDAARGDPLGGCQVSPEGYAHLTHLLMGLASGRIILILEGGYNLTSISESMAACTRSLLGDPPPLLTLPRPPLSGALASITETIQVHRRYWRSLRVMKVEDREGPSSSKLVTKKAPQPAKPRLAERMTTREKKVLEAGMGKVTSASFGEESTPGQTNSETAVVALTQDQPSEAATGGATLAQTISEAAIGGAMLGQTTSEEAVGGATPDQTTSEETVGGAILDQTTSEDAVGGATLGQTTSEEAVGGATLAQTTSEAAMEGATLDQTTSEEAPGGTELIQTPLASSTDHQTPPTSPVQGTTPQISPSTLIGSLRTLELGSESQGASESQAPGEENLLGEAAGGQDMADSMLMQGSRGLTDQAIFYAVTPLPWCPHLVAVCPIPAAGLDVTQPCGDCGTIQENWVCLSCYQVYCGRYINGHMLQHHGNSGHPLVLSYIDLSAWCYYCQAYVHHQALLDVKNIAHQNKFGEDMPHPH

Raji = assay: Antiproliferative activity against human Raji cells after 72 hrs by MTT assay; type: functional, cell-based

Chain of Histone deacetylase 1 (Q13547 whole entry): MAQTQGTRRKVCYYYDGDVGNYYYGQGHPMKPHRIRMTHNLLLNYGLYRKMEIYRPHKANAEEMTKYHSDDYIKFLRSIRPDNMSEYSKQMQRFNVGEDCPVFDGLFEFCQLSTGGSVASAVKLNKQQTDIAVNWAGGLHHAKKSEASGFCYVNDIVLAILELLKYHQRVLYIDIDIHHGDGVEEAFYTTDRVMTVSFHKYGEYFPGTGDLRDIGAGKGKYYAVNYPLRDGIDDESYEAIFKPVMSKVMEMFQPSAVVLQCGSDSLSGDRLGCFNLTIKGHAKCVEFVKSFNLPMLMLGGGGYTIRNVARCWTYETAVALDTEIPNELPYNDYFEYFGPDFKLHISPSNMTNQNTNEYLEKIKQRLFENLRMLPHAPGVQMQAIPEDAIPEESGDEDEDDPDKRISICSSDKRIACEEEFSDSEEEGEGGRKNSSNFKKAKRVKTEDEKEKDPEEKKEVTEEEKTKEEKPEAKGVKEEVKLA

| Compound | inhibition (Histone deacetylase 1) | inhibition [1] | IC50 (Raji) |
| --- | --- | --- | --- |
| CN(Cc1nc(C2CCN(Cc3ccc(F)cc3)CC2)no1)c1ncc(C(=O)NO)cn1 | 92% | 65% | 22 nM |
| O=C(CCc1ccc(OCc2nc(C3CCN(Cc4ccccc4)CC3)no2)cc1)NO | 11% | 22% | – |
| O=C(/C=C/c1ccc(OCc2nc(C3CCN(Cc4ccccc4Cl)CC3)no2)cc1)NO | 8% | 59% | – |
| CN(Cc1nc(C2CCN(Cc3ccc(F)cc3F)CC2)no1)c1ncc(C(=O)NO)cn1 | 88% | 66% | 34.3 nM |
| CCCN1CCC(c2noc(COc3ccc(/C=C/C(=O)NO)cc3)n2)CC1 | 40% | 69% | – |
| CN(Cc1nc(C2CCN(Cc3ccccc3F)CC2)no1)c1ncc(C(=O)NO)cn1 | 84% | 44% | 98.6 nM |
| Cc1ccc(CN2CCC(c3noc(COc4ccc(CCC(=O)NO)cc4)n3)CC2)cc1 | 12% | 28% | – |
| O=C(/C=C/c1ccc(OCc2nc(C3CCN(Cc4ccccc4[N+](=O)[O-])CC3)no2)cc1)NO | 19% | 63% | – |
| N#Cc1ccccc1CN1CCC(c2noc(COc3ccc(/C=C/C(=O)NO)cc3)n2)CC1 | 36% | 65% | – |
| Cc1ccc(CN2CCC(c3noc(CN(C)c4ncc(/C=C/C(=O)NO)cn4)n3)CC2)cc1 | 61% | 60% | 292 nM |
| CN(Cc1nc(C2CCN(Cc3ccccc3)CC2)no1)c1ncc(C(=O)NO)cn1 | 96% | 63% | 27.6 nM |
| CN(Cc1nc(C2CCN(Cc3ccc(F)cc3Cl)CC2)no1)c1ncc(C(=O)NO)cn1 | 73% | 49% | 116 nM |
| CN(Cc1nc(C2CCN(Cc3ccc(C(F)(F)F)cc3)CC2)no1)c1ncc(C(=O)NO)cn1 | 62% | 30% | 207 nM |
| CN(Cc1nc(C2CCN(Cc3ccc(C#N)cc3)CC2)no1)c1ncc(C(=O)NO)cn1 | 68% | 38% | 117 nM |
| CN(Cc1nc(C2CCN(Cc3ccccc3Cl)CC2)no1)c1ncc(C(=O)NO)cn1 | 93% | 55% | 48.3 nM |
| COc1ccc(CN2CCC(c3noc(COc4ccc(/C=C/C(=O)NO)cc4)n3)CC2)cc1 | 36% | 75% | – |
| C=CCN1CCC(c2noc(COc3ccc(/C=C/C(=O)NO)cc3)n2)CC1 | 34% | 66% | – |
| Cc1cccc(CN2CCC(c3noc(CN(C)c4ncc(C(=O)NO)cn4)n3)CC2)c1 | 93% | 54% | 47.3 nM |
| O=C(Cc1ccc(OCc2nc(C3CCN(Cc4ccccc4)CC3)no2)cc1)NO | 18% | 35% | – |
| CCCN1CCC(c2noc(COc3ccc(CCC(=O)NO)cc3)n2)CC1 | 5% | 13% | – |
| C=CCN1CCC(c2noc(COc3ccc(CCC(=O)NO)cc3)n2)CC1 | 4% | 15% | – |
| O=C(NO)c1ccc(OCc2nc(C3CCN(Cc4ccccc4)CC3)no2)cc1 | 29% | 66% | – |
| CN(Cc1nc(C2CCN(Cc3ccccc3)CC2)no1)c1ncc(/C=C/C(=O)NO)cn1 | 65% | 55% | 547 nM |

Further lines, results first:

| inhibition (Histone deacetylase 1) | inhibition [1] | IC50 (Raji) | Compound |
| --- | --- | --- | --- |
| 35% | 73% | – | O=C(/C=C/c1ccc(OCc2nc(C3CCN(Cc4cccc(F)c4)CC3)no2)cc1)NO |
| 17% | 60% | – | O=C(/C=C/c1ccc(OCc2nc(C3CCN(Cc4ccc(F)c(F)c4)CC3)no2)cc1)NO |
| 35% | 71% | – | O=C(/C=C/c1ccc(OCc2nc(C3CCN(Cc4ccccc4)CC3)no2)cc1)NO |
| 31% | 68% | – | O=C(/C=C/c1ccc(OCc2nc(C3CCN(Cc4ccccc4F)CC3)no2)cc1)NO |
| 25% | 73% | – | Cc1cccc(CN2CCC(c3noc(COc4ccc(/C=C/C(=O)NO)cc4)n3)CC2)c1 |
| 14% | 68% | – | Cc1ccccc1CN1CCC(c2noc(COc3ccc(/C=C/C(=O)NO)cc3)n2)CC1 |
| 6% | 58% | – | O=C(/C=C/c1ccc(OCc2nc(C3CCN(Cc4ccc(Br)cc4)CC3)no2)cc1)NO |
| 35% | 74% | – | O=C(/C=C/c1ccc(OCc2nc(C3CCN(Cc4ccc(F)cc4F)CC3)no2)cc1)NO |
| 32% | 76% | – | Cc1ccc(CN2CCC(c3noc(COc4ccc(/C=C/C(=O)NO)cc4)n3)CC2)cc1 |
| 38% | 75% | – | O=C(/C=C/c1ccc(OCc2nc(C3CCN(Cc4ccc(F)cc4)CC3)no2)cc1)NO |
